Experiments:
[1] = tested on: delta toxin production (strain AH2759); assay: Quorum sensing inhibition observed by delta toxin immunoblot; type: cell-based, Staphylococcus aureus (MRSA); conditions: strain AH2759 in TSB; compounds 0.3–400 μM, AIP-2 2–500 nM; spent media
How it was run: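 Spent media from the agr P3lux reporter cultures: TSB with 10 μg/mL chloramphenicol, 1:500 inoculum, 1% DMSO final, 37 °C with shaking at 250 rpm. Wells were pooled and 0.22 μm filtered, then run on 15% SDS-PAGE and transferred to PVDF (90 min, 160 mA). Blots were blocked overnight at 4 °C in milk/BSA TBST, then probed 1 h at rt with rabbit anti-delta toxin (1:2000) and HRP anti-rabbit (1:10 000).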

[2] = tested on: agr quorum-sensing system (agr P3lux reporter strain AH2759); assay: agr P3lux reporter strain assay for quorum sensing inhibition; type: cell-based, Staphylococcus aureus (CA-MRSA strain LAC, USA300); conditions: Staphylococcus aureus, read-out: agr P3lux IC50, reporter strain AH2759; cell-density-normalized luminescence; ± standard error from four-parameter logistic fit

| Structure (SMILES) | suppression of delta toxin production (immunoblot) [1] | IC50 [2] |
| --- | --- | --- |
| O=C(O)c1cc(O)c2c(c1)C(=O)c1cc(O)c(O)c(O)c1C2=O [compound 1] | dose-dependent suppression | – |
| O=C1c2cc(O)cc(O)c2C(=O)c2c(O)cc(CO)cc21 [compound 3, ω-hydroxyemodin] | dose-dependent suppression | < 10 µM |
| CC(=O)C(O)c1cc(O)c2c(c1)C(=O)c1cc(O)cc(O)c1C2=O (centres unmarked) [compound 4] | dose-dependent suppression | – |
| C[C@H](O)Cc1cc(O)c2c(c1)C(=O)c1cc(O)cc(O)c1C2=O [compound 6, (+)-2′S-isorhodoptilometrin] | – | < 10 µM |

— PMC4073659 (Journal of Natural Products, 2014)
